Assay results from ChEMBL document CHEMBL1150393, “Evaluation of radiolabeled (hetero)aromatic analogues of N-(2-diethylaminoethyl)-4-iodobenzamide for imaging and targeted radionuclide therapy of melanoma” (J Med Chem, 2008).

How the values were obtained:
[1] = Partition coefficient, log P in phosphate buffer solution at pH 7.4; format: physicochemical
Summary of the method: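 Shake-flask partition: 50 µM [¹²⁵I]-labelled compound in phosphate buffer pH 7.4 was mixed with 2 mL n-octanol. Each phase was γ-counted, P was taken as the octanol/buffer activity ratio, and log P was reported.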

[2] = Drug excretion in mouse B16-F0 cells bearing C57BL/6 mouse urine at 0.74 to 0.92 MBq, iv after 72 hrs; format: ADME, organism-based; conditions: in vivo
Summary of the method: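 Urine was collected from two B16-F0 tumour-bearing C57BL6 mice for up to 72 h after iv tail-vein injection of the [¹²⁵I]-labelled compound (0.1 µmol). Samples were counted to give cumulative urinary excretion as %ID.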

[3] = Biodistribution in tumor of C57BL/6 mouse bearing mouse B16-F0 cells at 0.74 to 0.92 MBq, iv after 3 hrs; format: ADME, organism-based, Neoplasm; conditions: in vivo
Summary of the method: (§1)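 [¹²⁵I]-labelled compound given iv by tail vein (0.1 µmol per mouse) to male C57BL6 mice bearing s.c. B16-F0 flank tumours (5 × 10⁵ cells in PBS). Two mice per time point were killed by CO₂, frozen in liquid nitrogen and cut into 40 µm cryosections, eight slices per mouse. Slice radioactivity was read on a multiwire proportional counter, converted to kBq/g and reported as %ID/g.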

[4] = Ratio of drug level in tumor to liver of C57BL/6 mouse bearing mouse B16-F0 cells at 0.74 to 0.92 MBq, iv after 1 hr; format: ADME, organism-based; conditions: in vivo
Summary of the method: (§2)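 Tumour and organ radioactive concentrations came from whole-body cryosection counting (40 µm slices, eight per mouse, two mice per time) after tail-vein injection of the [¹²⁵I]-labelled compound (0.1 µmol) into male C57BL6 mice bearing s.c. B16-F0 melanoma. Each value is the ratio of the tumour concentration to the organ concentration.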

[5] = Ratio of drug level in tumor to lung of C57BL/6 mouse bearing mouse B16-F0 cells at 0.74 to 0.92 MBq, iv after 1 hr; format: ADME, organism-based; conditions: in vivo; summary of the method: as §2
[6] = Ratio of drug level in tumor to lung of C57BL/6 mouse bearing mouse B16-F0 cells at 0.74 to 0.92 MBq, iv after 3 hrs; format: ADME, organism-based; conditions: in vivo; summary of the method: as §2
[7] = Ratio of drug level in tumor to lung of C57BL/6 mouse bearing mouse B16-F0 cells at 0.74 to 0.92 MBq, iv after 6 hrs; format: ADME, organism-based; conditions: in vivo; summary of the method: as §2
[8] = Ratio of drug level in tumor to lung of C57BL/6 mouse bearing mouse B16-F0 cells at 0.74 to 0.92 MBq, iv after 24 hrs; format: ADME, organism-based; conditions: in vivo; summary of the method: as §2
[9] = Ratio of drug level in tumor to brain of C57BL/6 mouse bearing mouse B16-F0 cells at 0.74 to 0.92 MBq, iv after 1 hr; format: ADME, organism-based; conditions: in vivo; summary of the method: as §2
[10] = Ratio of drug level in tumor to brain of C57BL/6 mouse bearing mouse B16-F0 cells at 0.74 to 0.92 MBq, iv after 6 hrs; format: ADME, organism-based; conditions: in vivo; summary of the method: as §2
Brain [11] = assay: Biodistribution in brain of C57BL/6 mouse bearing mouse B16-F0 cells at 0.74 to 0.92 MBq, iv after 3 hrs; format: ADME, organism-based; conditions: in vivo
Summary of the method: (§3)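 Male C57BL6 mice with s.c. left-flank B16-F0 melanoma (5 × 10⁵ cells in PBS). Two mice per time point frozen in liquid nitrogen after CO₂ sacrifice. Eight 40 µm whole-body cryosections per mouse read by multiwire proportional counter. cpm/mm² converted to kBq/g and expressed as %ID/g.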

Brain [12] = assay: Biodistribution in brain of C57BL/6 mouse bearing mouse B16-F0 cells at 0.74 to 0.92 MBq, iv after 6 hrs; format: ADME, organism-based; conditions: in vivo; summary of the method: as §3
[13] = Biodistribution in Stomach content of C57BL/6 mouse bearing mouse B16-F0 cells at 0.74 to 0.92 MBq, iv after 1 hr; format: ADME, organism-based; conditions: in vivo; summary of the method: as §3
[14] = Biodistribution in Stomach content of C57BL/6 mouse bearing mouse B16-F0 cells at 0.74 to 0.92 MBq, iv after 3 hrs; format: ADME, organism-based; conditions: in vivo; summary of the method: as §3
Liver [15] = assay: Biodistribution in liver of C57BL/6 mouse bearing mouse B16-F0 cells at 0.74 to 0.92 MBq, iv after 3 hrs; format: ADME, organism-based; conditions: in vivo; summary of the method: as §3
Liver [16] = assay: Biodistribution in liver of C57BL/6 mouse bearing mouse B16-F0 cells at 0.74 to 0.92 MBq, iv after 6 hrs; format: ADME, organism-based; conditions: in vivo; summary of the method: as §3
Pancreas [17] = assay: Biodistribution in pancreas of C57BL/6 mouse bearing mouse B16-F0 cells at 0.74 to 0.92 MBq, iv after 3 hrs; format: ADME, organism-based; conditions: in vivo; summary of the method: as §3
Lung = assay: Biodistribution in lung of C57BL/6 mouse bearing mouse B16-F0 cells at 0.74 to 0.92 MBq, iv after 24 hrs; format: ADME, organism-based; conditions: in vivo; summary of the method: as §3
Spleen [18] = assay: Biodistribution in spleen of C57BL/6 mouse bearing mouse B16-F0 cells at 0.74 to 0.92 MBq, iv after 24 hrs; format: ADME, organism-based; conditions: in vivo; summary of the method: as §1
Spleen [19] = assay: Biodistribution in spleen of C57BL/6 mouse bearing mouse B16-F0 cells at 0.74 to 0.92 MBq, iv after 72 hrs; format: ADME, organism-based; conditions: in vivo; summary of the method: as §1
Kidney [20] = assay: Biodistribution in kidney of C57BL/6 mouse bearing mouse B16-F0 cells at 0.74 to 0.92 MBq, iv after 1 hr; format: ADME, organism-based; conditions: in vivo; summary of the method: as §3
Kidney [21] = assay: Biodistribution in kidney of C57BL/6 mouse bearing mouse B16-F0 cells at 0.74 to 0.92 MBq, iv after 24 hrs; format: ADME, organism-based; conditions: in vivo; summary of the method: as §3
Blood = assay: Biodistribution in blood of C57BL/6 mouse bearing mouse B16-F0 cells at 0.74 to 0.92 MBq, iv after 6 hrs; format: ADME, organism-based; conditions: in vivo; summary of the method: as §3
[22] = Biodistribution in uvea of C57BL/6 mouse bearing mouse B16-F0 cells at 0.74 to 0.92 MBq, iv after 3 hrs; format: ADME, organism-based, Uveal tract; conditions: in vivo; summary of the method: as §1
[23] = Biodistribution in uvea of C57BL/6 mouse bearing mouse B16-F0 cells at 0.74 to 0.92 MBq, iv after 6 hrs; format: ADME, organism-based, Uveal tract; conditions: in vivo; summary of the method: as §1
[24] = Biodistribution in uvea of C57BL/6 mouse bearing mouse B16-F0 cells at 0.74 to 0.92 MBq, iv after 72 hrs; format: ADME, organism-based, Uveal tract; conditions: in vivo; summary of the method: as §1
Thyroid gland [25] = assay: Biodistribution in thyroid of C57BL/6 mouse bearing mouse B16-F0 cells at 0.74 to 0.92 MBq, iv after 1 hr; format: ADME, organism-based; conditions: in vivo; summary of the method: as §1
Thyroid gland [26] = assay: Biodistribution in thyroid of C57BL/6 mouse bearing mouse B16-F0 cells at 0.74 to 0.92 MBq, iv after 3 hrs; format: ADME, organism-based; conditions: in vivo; summary of the method: as §1
Thyroid gland [27] = assay: Biodistribution in thyroid of C57BL/6 mouse bearing mouse B16-F0 cells at 0.74 to 0.92 MBq, iv after 72 hrs; format: ADME, organism-based; conditions: in vivo; summary of the method: as §1
[28] = Biodistribution in gall bladder of C57BL/6 mouse bearing mouse B16-F0 cells at 0.74 to 0.92 MBq, iv after 6 hrs; format: ADME, organism-based; conditions: in vivo; summary of the method: as §3
Pancreas [29] = assay: Biodistribution in pancreas of C57BL/6 mouse bearing mouse B16-F0 cells at 0.74 to 0.92 MBq, iv after 6 hrs; format: ADME, organism-based; conditions: in vivo; summary of the method: as §3
[30] = Biodistribution in Stomach content of C57BL/6 mouse bearing mouse B16-F0 cells at 0.74 to 0.92 MBq, iv after 72 hrs; format: ADME, organism-based; conditions: in vivo; summary of the method: as §3

Compound	logD [1]	Activity [2] [%]	Drug uptake [3] [% ID/g]	Ratio [4]	Ratio [5]	Ratio [6]	Ratio [7]	Ratio [9]	Drug uptake (Brain [11]) [% ID/g]	Drug uptake [13] [% ID/g]	Drug uptake [14] [% ID/g]	Drug uptake (Liver [15]) [% ID/g]	Drug uptake (Liver [16]) [% ID/g]	Drug uptake (Kidney [20]) [% ID/g]	Drug uptake (Blood) [% ID/g]	Drug uptake [22] [% ID/g]	Drug uptake [23] [% ID/g]	Drug uptake [24] [% ID/g]	Drug uptake (Thyroid gland [25]) [% ID/g]	Drug uptake (Thyroid gland [26]) [% ID/g]	further results
CCN(CC)CCNC(=O)c1cc2cc([125I])ccc2o1.Cl	1.57	21.4	7.5	1.36	1.72	5.9	13.3	6	0.24	17.09	16.07	2.74	1.77	6.5	1.28	20.11	13.91	10.11	16.78	22.43	Drug uptake (Thyroid gland [27]): 15.7 % ID/g
CCN(CC)CCNC(=O)c1ccc([125I])nc1.Cl.Cl	-0.29	67.3	9.3	3.01	2.04	2.34	2.17	24.2	0.22	34.8	42.71	3.01	2.09	6.08	3.71	12.69	11.5	2.54	25.29	59.09	Drug uptake [28]: 4.9 % ID/g; Ratio [10]: 58.08; Drug uptake (Brain [12]): 0.12 % ID/g; Drug uptake (Pancreas [17]): 2.53 % ID/g; Drug uptake (Pancreas [29]): 2.27 % ID/g; Drug uptake (Thyroid gland [27]): 178.8 % ID/g
CCN(CC)CCNC(=O)c1cnc2cc([125I])ccc2n1.Cl.Cl	1.12	70.2	27.7	1.29	2.17	4.87	9.13	7.26	1.03	24.33	20.33	8.87	7.53	16.46	3.09	24.79	32.3	25.26	–	39.76	Drug uptake [28]: 33.38 % ID/g; Drug uptake [30]: 2.23 % ID/g
CCN(CC)CCNC(=O)c1cc2c([125I])cccc2cn1.Cl.Cl	1.65	49.9	7.1	1.88	1.96	2.58	3.86	24.23	0.09	23.01	19.05	2.02	1.54	4.62	2.17	13.87	18.02	9.73	16.88	35.71	Drug uptake (Spleen [19]): 1.62 % ID/g; Drug uptake (Thyroid gland [27]): 132.79 % ID/g
CCN(CC)CCNC(=O)c1ccc2cncc([125I])c2n1.Cl.Cl	0.51	68.9	13.9	5.92	9.86	7.41	9.03	27.14	–	17.58	9.76	2.27	1.49	4.01	1.36	20.3	13.15	13.06	20.16	41.44	Drug uptake [28]: 28.67 % ID/g; Drug uptake [30]: 2.13 % ID/g

The next lines start with results.

logD [1]	Activity [2] [%]	Drug uptake [3] [% ID/g]	Ratio [4]	Ratio [5]	Ratio [6]	Ratio [7]	Ratio [9]	Drug uptake (Brain [11]) [% ID/g]	Drug uptake [13] [% ID/g]	Drug uptake [14] [% ID/g]	Drug uptake (Liver [15]) [% ID/g]	Drug uptake (Liver [16]) [% ID/g]	Drug uptake (Kidney [20]) [% ID/g]	Drug uptake (Blood) [% ID/g]	Drug uptake [22] [% ID/g]	Drug uptake [23] [% ID/g]	Drug uptake [24] [% ID/g]	Drug uptake (Thyroid gland [25]) [% ID/g]	Drug uptake (Thyroid gland [26]) [% ID/g]	Compound	further results
1.87	80.7	25.4	1.8	2.09	4.54	3.23	10.02	0.83	48.03	34.72	8.89	7.11	11.82	5.91	33.1	36.62	18.3	–	–	CCN(CC)CCNC(=O)c1ccc2cc([125I])ccc2n1.Cl.Cl	Ratio [8]: 22.89; Ratio [10]: 46.51; Drug uptake (Brain [12]): 0.37 % ID/g; Drug uptake (Pancreas [17]): 6.17 % ID/g; Drug uptake (Lung): 0.53 % ID/g; Drug uptake (Spleen [18]): 2.66 % ID/g; Drug uptake (Spleen [19]): 1.85 % ID/g; Drug uptake (Kidney [21]): 0.34 % ID/g
1.33	43.7	11.4	1.37	1.1	2.57	4.22	2.97	0.78	27.82	24.69	4.75	2.73	13.3	1.74	13.9	12.76	7.84	–	–	CCN(CC)CCNC(=O)c1ccc2cc([125I])ccc2c1.Cl	Ratio [10]: 35.8; Drug uptake (Brain [12]): 0.25 % ID/g; Drug uptake (Pancreas [17]): 8.19 % ID/g
